Assay results as given in ChEMBL document CHEMBL4152264, “Design, synthesis, antiproliferative activity and docking studies of quinazoline derivatives bearing 2,3-dihydro-indole or 1,2,3,4-tetrahydroquinoline as potential EGFR inhibitors” (Eur J Med Chem, 2018).

Columns and labels:
MCF7 = assay: Antiproliferative activity against human MCF7 cells after 72 hrs by MTT assay; type: functional, cell-based; conditions: MCF7, 72 h
PC-3 = assay: Antiproliferative activity against human PC3 cells after 72 hrs by MTT assay; type: functional, cell-based; conditions: PC-3, 72 h
In short: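 Cells grown in MEM with 10% FBS. About 4×10³ cells per well seeded and incubated 24 h at 37 °C, 5% CO₂. Compounds added at indicated final concentrations for 72 h. MTT at 5 µg/mL final for 4 h at 37 °C. Formazan dissolved in DMSO, absorbance read at 492 nm with 630 nm reference. Tested three times; IC50 is the mean of two determinations.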

[1] = Solubility of the compound in water; type: physicochemical; conditions: buffer
A549 [2] = assay: Antiproliferative activity against human A549 cells after 72 hrs by MTT assay; type: functional, cell-based; conditions: A549, 72 h
[3] = biological target: Epidermal growth factor receptor (Homo sapiens, UniProt P00533, T790M); assay: Inhibition of wild type EGFR T790M mutant (unknown origin) using FAM-labeled peptide substrate after 10 mins by mobility shift assay
[4] = biological target: Epidermal growth factor receptor (Homo sapiens, UniProt P00533); assay: Inhibition of wild type EGFR (unknown origin) using FAM-labeled peptide substrate after 10 mins by mobility shift assay
A549 [5] = assay: Induction of apoptosis in human A549 cells assessed as live cells at 0.5 uM after 48 hrs by Annexin V-FITC/propidium iodide staining based flow cytometry (reference value: 91.81%); type: functional
A549 [6] = assay: Induction of apoptosis in human A549 cells assessed as early apoptotic cells at 0.5 uM after 48 hrs by Annexin V-FITC/propidium iodide staining based flow cytometry (reference value: 5.61%); type: functional
A549 [7] = assay: Induction of apoptosis in human A549 cells assessed as late apoptotic cells at 0.5 uM after 48 hrs by Annexin V-FITC/propidium iodide staining based flow cytometry (reference value: 2.07%); type: functional
A549 [8] = assay: Induction of apoptosis in human A549 cells assessed as necrotic cells at 0.5 uM after 48 hrs by Annexin V-FITC/propidium iodide staining based flow cytometry (reference value: 0.51%); type: functional

Sequence of Epidermal growth factor receptor (Homo sapiens, UniProt P00533) (P00533 whole entry): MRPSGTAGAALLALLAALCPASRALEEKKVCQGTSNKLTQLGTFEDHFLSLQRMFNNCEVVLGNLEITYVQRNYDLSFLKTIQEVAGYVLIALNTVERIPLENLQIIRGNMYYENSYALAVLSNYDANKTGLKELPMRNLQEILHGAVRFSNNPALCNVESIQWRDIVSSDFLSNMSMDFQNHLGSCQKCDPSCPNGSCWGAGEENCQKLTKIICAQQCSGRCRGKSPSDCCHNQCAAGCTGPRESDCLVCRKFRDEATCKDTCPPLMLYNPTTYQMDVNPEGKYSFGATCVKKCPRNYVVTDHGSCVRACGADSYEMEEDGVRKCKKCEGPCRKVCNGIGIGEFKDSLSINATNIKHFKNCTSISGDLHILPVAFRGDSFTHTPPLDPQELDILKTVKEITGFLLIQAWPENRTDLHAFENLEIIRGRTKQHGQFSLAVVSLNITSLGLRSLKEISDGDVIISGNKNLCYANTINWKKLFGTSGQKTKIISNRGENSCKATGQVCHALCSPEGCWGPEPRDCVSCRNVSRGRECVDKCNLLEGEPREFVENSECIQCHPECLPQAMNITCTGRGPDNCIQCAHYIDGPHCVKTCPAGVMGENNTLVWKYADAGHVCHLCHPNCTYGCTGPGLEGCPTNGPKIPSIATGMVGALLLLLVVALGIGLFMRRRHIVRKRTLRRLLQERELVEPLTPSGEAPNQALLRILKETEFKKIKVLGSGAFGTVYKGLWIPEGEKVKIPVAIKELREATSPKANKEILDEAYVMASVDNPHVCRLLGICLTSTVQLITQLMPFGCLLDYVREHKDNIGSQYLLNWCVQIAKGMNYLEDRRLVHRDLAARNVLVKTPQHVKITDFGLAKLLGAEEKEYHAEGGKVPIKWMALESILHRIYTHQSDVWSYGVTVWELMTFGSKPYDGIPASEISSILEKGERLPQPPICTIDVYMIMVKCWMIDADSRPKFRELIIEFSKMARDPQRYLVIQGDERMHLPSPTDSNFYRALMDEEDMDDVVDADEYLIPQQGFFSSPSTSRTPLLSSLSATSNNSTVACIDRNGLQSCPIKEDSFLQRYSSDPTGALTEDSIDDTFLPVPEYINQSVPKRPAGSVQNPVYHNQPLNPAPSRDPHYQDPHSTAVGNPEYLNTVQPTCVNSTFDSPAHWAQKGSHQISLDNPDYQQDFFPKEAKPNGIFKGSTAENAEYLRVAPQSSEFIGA
Sequence of Epidermal growth factor receptor (Homo sapiens, UniProt P00533, T790M) (P00533 25-1210 T790M limits assumed): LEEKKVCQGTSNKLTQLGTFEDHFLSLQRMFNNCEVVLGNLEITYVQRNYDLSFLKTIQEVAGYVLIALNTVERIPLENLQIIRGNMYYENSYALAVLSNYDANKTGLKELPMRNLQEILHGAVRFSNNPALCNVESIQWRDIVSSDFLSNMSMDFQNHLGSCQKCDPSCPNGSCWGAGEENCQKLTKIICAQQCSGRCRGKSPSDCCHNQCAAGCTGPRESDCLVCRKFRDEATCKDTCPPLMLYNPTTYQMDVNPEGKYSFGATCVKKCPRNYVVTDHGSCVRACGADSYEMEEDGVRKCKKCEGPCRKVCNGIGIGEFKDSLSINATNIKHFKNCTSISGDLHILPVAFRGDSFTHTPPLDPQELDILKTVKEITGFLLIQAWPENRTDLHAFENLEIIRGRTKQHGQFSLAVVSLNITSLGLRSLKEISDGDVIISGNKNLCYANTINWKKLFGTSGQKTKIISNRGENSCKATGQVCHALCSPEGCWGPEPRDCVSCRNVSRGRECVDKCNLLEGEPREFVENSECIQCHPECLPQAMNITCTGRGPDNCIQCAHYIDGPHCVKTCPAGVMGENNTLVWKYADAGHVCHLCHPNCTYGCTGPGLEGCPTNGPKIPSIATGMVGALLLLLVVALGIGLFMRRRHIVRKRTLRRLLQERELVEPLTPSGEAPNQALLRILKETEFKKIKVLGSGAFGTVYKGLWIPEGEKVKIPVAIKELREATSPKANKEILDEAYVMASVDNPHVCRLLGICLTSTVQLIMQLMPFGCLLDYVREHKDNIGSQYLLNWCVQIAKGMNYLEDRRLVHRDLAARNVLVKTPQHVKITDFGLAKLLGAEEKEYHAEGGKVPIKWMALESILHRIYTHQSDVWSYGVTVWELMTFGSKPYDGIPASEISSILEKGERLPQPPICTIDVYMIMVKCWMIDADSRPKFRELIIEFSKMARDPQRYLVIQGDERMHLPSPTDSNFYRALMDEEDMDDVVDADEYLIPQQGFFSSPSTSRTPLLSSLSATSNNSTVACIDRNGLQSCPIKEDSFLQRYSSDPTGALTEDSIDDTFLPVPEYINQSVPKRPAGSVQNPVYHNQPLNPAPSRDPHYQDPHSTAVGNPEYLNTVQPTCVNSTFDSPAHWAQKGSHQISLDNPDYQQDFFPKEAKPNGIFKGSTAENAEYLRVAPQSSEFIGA

Structure (SMILES)	IC50 (MCF7) [µM]	IC50 (PC-3) [µM]	solubility [1]	IC50 (A549 [2]) [µM]	IC50 [3] [µM]	IC50 [4] [µM]	Activity (A549 [5]) [%]	Activity (A549 [6]) [%]	Activity (A549 [7]) [%]	Activity (A549 [8]) [%]
COc1cc2ncnc(N3CCCc4ccccc43)c2cc1NC(=O)/C=C/C(C)C	4.29	8.43	Insoluble	3.45	–	–	–	–	–	–
C/C=C/C(=O)Nc1cc2c(N3CCc4ccccc43)ncnc2cc1O[C@@H]1CCOC1	4.9	5.22	Insoluble	2.61	0.192	0.029	–	–	–	–
COc1cc2ncnc(N3CCCc4ccccc43)c2cc1NC(=O)C=C(C)C	6.87	6.13	Insoluble	5.41	–	–	–	–	–	–
CC(C)/C=C/C(=O)Nc1cc2c(N3CCc4ccccc43)ncnc2cc1O[C@@H]1CCOC1	9.88	11.2	Insoluble	8.52	–	–	–	–	–	–
O=C(/C=C/CN1CCC(CO)CC1)Nc1cc2c(N3CCCc4ccccc43)ncnc2cc1O[C@@H]1CCOC1	4.96	5.46	–	5.3	–	–	–	–	–	–
CCN(CC)C/C=C/C(=O)Nc1cc2c(N3CCCc4ccccc43)ncnc2cc1OC	5.31	6.89	–	6.41	–	–	–	–	–	–
CCC/C=C/C(=O)Nc1cc2c(N3CCCc4ccccc43)ncnc2cc1O[C@@H]1CCOC1	4.23	11.8	Insoluble	7.32	–	–	–	–	–	–
CC/C=C/C(=O)Nc1cc2c(N3CCc4ccccc43)ncnc2cc1OC	4.03	5.89	Insoluble	2.47	0.186	0.017	–	–	–	–
C=CC(=O)Nc1cc2c(N3CCc4ccccc43)ncnc2cc1OC	11.7	5.94	Insoluble	5.58	–	–	–	–	–	–
COc1cc2ncnc(N3CCc4ccccc43)c2cc1NC(=O)/C=C/CN1CCOCC1	8.45	8.29	–	9.25	–	–	–	–	–	–
COc1cc2ncnc(N3CCCc4ccccc43)c2cc1NC(=O)/C=C/CN1CCC(CO)CC1	5.74	7.15	–	6.97	–	–	–	–	–	–
O=C(/C=C/CN1CCCC1)Nc1cc2c(N3CCCc4ccccc43)ncnc2cc1O[C@@H]1CCOC1	4.25	5.78	–	6.51	–	–	–	–	–	–
COc1cc2ncnc(N3CCCc4ccccc43)c2cc1NC(=O)/C=C/CN1CCCCC1	3.93	5.78	–	2.88	–	–	–	–	–	–
C/C=C/C(=O)Nc1cc2c(N3CCc4ccccc43)ncnc2cc1OC	4.03	8.12	Insoluble	8.29	–	–	–	–	–	–
CN1CCN(C/C=C/C(=O)Nc2cc3c(N4CCCc5ccccc54)ncnc3cc2O[C@@H]2CCOC2)CC1	7.18	9.45	–	5.87	–	–	–	–	–	–
C=C(C)C(=O)Nc1cc2c(N3CCc4ccccc43)ncnc2cc1O[C@@H]1CCOC1	14.7	4.91	Insoluble	16.6	–	–	–	–	–	–
CC/C=C/C(=O)Nc1cc2c(N3CCCc4ccccc43)ncnc2cc1OC	2.87	6.31	Insoluble	5.03	–	–	–	–	–	–
CCN(CC)C/C=C/C(=O)Nc1cc2c(N3CCc4ccccc43)ncnc2cc1O[C@@H]1CCOC1	4.98	5.78	–	5.22	–	–	–	–	–	–
CC(C)/C=C/C(=O)Nc1cc2c(N3CCCc4ccccc43)ncnc2cc1O[C@@H]1CCOC1	4.68	8.51	Insoluble	6.82	–	–	–	–	–	–
C/C=C/C(=O)Nc1cc2c(N3CCCc4ccccc43)ncnc2cc1O[C@@H]1CCOC1	5.93	9.35	Insoluble	10.8	–	–	–	–	–	–
CC(C)=CC(=O)Nc1cc2c(N3CCCc4ccccc43)ncnc2cc1O[C@@H]1CCOC1	11.1	9.02	Insoluble	7.91	–	–	–	–	–	–
COc1cc2ncnc(N3CCc4ccccc43)c2cc1NC(=O)/C=C/CN1CCN(C)CC1	6.43	9.18	–	5.36	–	–	–	–	–	–
CC/C=C/C(=O)Nc1cc2c(N3CCc4ccccc43)ncnc2cc1O[C@@H]1CCOC1	8.84	9.59	Insoluble	10.9	–	–	–	–	–	–
COc1cc2ncnc(N3CCCc4ccccc43)c2cc1NC(=O)/C=C/CN1CCN(C)CC1	8.56	6.26	–	7.83	–	–	–	–	–	–
CC/C=C/C(=O)Nc1cc2c(N3CCCc4ccccc43)ncnc2cc1O[C@@H]1CCOC1	14.4	14.3	Insoluble	14.1	–	–	–	–	–	–
CCC/C=C/C(=O)Nc1cc2c(N3CCc4ccccc43)ncnc2cc1O[C@@H]1CCOC1	4.55	9.23	Insoluble	9.11	–	–	–	–	–	–
COc1cc2ncnc(N3CCc4ccccc43)c2cc1NC(=O)C=C(C)C	6.39	7.84	Insoluble	6.27	–	–	–	–	–	–
C/C=C/C(=O)Nc1cc2c(N3CCCc4ccccc43)ncnc2cc1OC	12.7	7.52	Insoluble	8.19	–	–	–	–	–	–
COc1cc2ncnc(N3CCc4ccccc43)c2cc1NC(=O)/C=C/C(C)C	6.78	6.53	Insoluble	6.41	–	–	–	–	–	–

Further lines, with some results ahead:

IC50 (MCF7) [µM]	IC50 (PC-3) [µM]	solubility [1]	IC50 (A549 [2]) [µM]	IC50 [3] [µM]	IC50 [4] [µM]	Structure (SMILES)	Activity (A549 [5]) [%]	Activity (A549 [6]) [%]	Activity (A549 [7]) [%]	Activity (A549 [8]) [%]
3.37	2.19	–	2.04	–	–	COc1cc2ncnc(N3CCc4ccccc43)c2cc1NC(=O)/C=C/CN(C)C	–	–	–	–
5.35	4.21	–	6.09	–	–	CN1CCN(C/C=C/C(=O)Nc2cc3c(N4CCc5ccccc54)ncnc3cc2O[C@@H]2CCOC2)CC1	–	–	–	–
1.21	2.24	Insoluble	1.8	0.162	0.033	CCC/C=C/C(=O)Nc1cc2c(N3CCCc4ccccc43)ncnc2cc1OC	–	–	–	–
3.87	4.27	–	5.65	–	–	CCN(CC)C/C=C/C(=O)Nc1cc2c(N3CCCc4ccccc43)ncnc2cc1O[C@@H]1CCOC1	–	–	–	–
3.16	4.24	Insoluble	2.92	–	–	CCC/C=C/C(=O)Nc1cc2c(N3CCc4ccccc43)ncnc2cc1OC	–	–	–	–
–	2.51	–	–	–	–	CN(C)C/C=C/C(=O)Nc1cc2c(Nc3ccc(F)c(Cl)c3)ncnc2cc1O[C@@H]1CCOC1	81.34	13.53	4.27	0.86
1.51	2.62	–	1.21	0.034	0.003	COc1cc2ncnc(N3CCc4ccccc43)c2cc1NC(=O)/C=C/CN1CCCC1	–	–	–	–
2.85	4.17	–	2.32	–	–	CN(C)C/C=C/C(=O)Nc1cc2c(N3CCCc4ccccc43)ncnc2cc1O[C@@H]1CCOC1	–	–	–	–
2.31	1.51	–	2.23	–	–	O=C(/C=C/CN1CCCC1)Nc1cc2c(N3CCc4ccccc43)ncnc2cc1O[C@@H]1CCOC1	–	–	–	–
3.19	1.74	–	2.23	–	–	COc1cc2ncnc(N3CCCc4ccccc43)c2cc1NC(=O)/C=C/CN1CCCC1	–	–	–	–
4.45	3.63	–	3.67	–	–	O=C(/C=C/CN1CCCCC1)Nc1cc2c(N3CCCc4ccccc43)ncnc2cc1O[C@@H]1CCOC1	–	–	–	–
1.68	4.18	–	2.54	0.115	0.0454	COc1cc2ncnc(N3CCc4ccccc43)c2cc1NC(=O)/C=C/CN1CCCCC1	–	–	–	–
4.69	3.31	–	3.67	–	–	O=C(/C=C/CN1CCC(CO)CC1)Nc1cc2c(N3CCc4ccccc43)ncnc2cc1O[C@@H]1CCOC1	–	–	–	–
1.99	3.69	–	1.69	–	–	CCN(CC)C/C=C/C(=O)Nc1cc2c(N3CCc4ccccc43)ncnc2cc1OC	–	–	–	–
5.95	2.71	Insoluble	9.32	–	–	C=CC(=O)Nc1cc2c(N3CCc4ccccc43)ncnc2cc1O[C@@H]1CCOC1	–	–	–	–
1.77	1.75	–	1.65	0.107	0.072	COc1cc2ncnc(N3CCCc4ccccc43)c2cc1NC(=O)/C=C/CN(C)C	–	–	–	–
2.62	2.65	–	1.98	0.021	0.004	COc1cc2ncnc(N3CCc4ccccc43)c2cc1NC(=O)/C=C/CN1CCC(CO)CC1	–	–	–	–
11.1	4.83	Insoluble	7.32	–	–	C=C(C)C(=O)Nc1cc2c(N3CCc4ccccc43)ncnc2cc1OC	–	–	–	–
1.89	4.51	–	4.66	–	–	O=C(/C=C/CN1CCCCC1)Nc1cc2c(N3CCc4ccccc43)ncnc2cc1O[C@@H]1CCOC1	–	–	–	–
15.7	4.62	Insoluble	3.67	–	–	CC(C)=CC(=O)Nc1cc2c(N3CCc4ccccc43)ncnc2cc1O[C@@H]1CCOC1	–	–	–	–
